Activity calls are given as the source filed them. The rule behind the calls is not given here.
How the values were obtained:
[1] = Ratio of drug uptake in SCID mouse xenograted with human HT-29 cells assessed as tumour retention to drug uptake in spleen of SCID mouse xenografted with human HT-29 cells measured after 24 hrs using 177Lu labelled compound; type: ADME, tissue-based, Tumor/Spleen
Summary of the method: (§1)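 Female SCID mice (5 weeks old) received s.c. flank HT-29 cells (5 × 10^6 in Matrigel). At ~80 mm3, two weeks later, mice were randomized and given 10 μCi (0.37 MBq) of purified 177Lu conjugate i.v. by tail vein. Mice were killed at 4, 24 or 72 h. Tissues were weighed and gamma counted as %ID/g, mean ± SD, n = 5. Tumor-to-tissue ratios were calculated.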

[2] = Ratio of drug uptake in SCID mouse xenograted with human HT-29 cells assessed as tumour retention to drug uptake in large intestine of SCID mouse xenografted with human HT-29 cells measured after 4 hrs using 177Lu labelled compound; type: ADME, tissue-based, Tumor/Large intestine; summary of the method: as §1
[3] = Ratio of drug uptake in SCID mouse xenograted with human HT-29 cells assessed as tumour retention to drug uptake in large intestine of SCID mouse xenografted with human HT-29 cells measured after 24 hrs using 177Lu labelled compound; type: ADME, tissue-based, Tumor/Large intestine; summary of the method: as §1
[4] = Ratio of drug uptake in SCID mouse xenograted with human HT-29 cells assessed as tumour retention to drug uptake in lung of SCID mouse xenografted with human HT-29 cells measured after 4 hrs using 177Lu labelled compound; type: ADME, tissue-based, Tumor/Lung; summary of the method: as §1
[5] = Ratio of drug uptake in SCID mouse xenograted with human HT-29 cells assessed as tumour retention to drug uptake in blood of SCID mouse xenografted with human HT-29 cells measured after 24 hrs using 177Lu labelled compound; type: ADME, tissue-based, Tumor/Blood; summary of the method: as §1
[6] = Ratio of drug uptake in SCID mouse xenograted with human HT-29 cells assessed as tumour retention to drug uptake in muscle of SCID mouse xenografted with human HT-29 cells measured after 4 hrs using 177Lu labelled compound; type: ADME, tissue-based, Tumor/Muscle; summary of the method: as §1
[7] = Ratio of drug uptake in SCID mouse xenograted with human HT-29 cells assessed as tumour retention to drug uptake in kidney of SCID mouse xenografted with human HT-29 cells measured after 72 hrs using 177Lu labelled compound; type: ADME, tissue-based, Tumor/Kidney; summary of the method: as §1
[8] = Ratio of drug uptake in SCID mouse xenograted with human HT-29 cells assessed as tumour retention to drug uptake in lung of SCID mouse xenografted with human HT-29 cells measured after 72 hrs using 177Lu labelled compound; type: ADME, tissue-based, Tumor/Lung; summary of the method: as §1
[9] = Ratio of drug uptake in SCID mouse xenograted with human HT-29 cells assessed as tumour retention to drug uptake in liver of SCID mouse xenografted with human HT-29 cells measured after 24 hrs using 177Lu labelled compound; type: ADME, tissue-based, Tumor/Liver; summary of the method: as §1
[10] = Ratio of drug uptake in SCID mouse xenograted with human HT-29 cells assessed as tumour retention to drug uptake in spleen of SCID mouse xenografted with human HT-29 cells measured after 72 hrs using 177Lu labelled compound; type: ADME, tissue-based, Tumor/Spleen; summary of the method: as §1
[11] = Ratio of drug uptake in SCID mouse xenograted with human HT-29 cells assessed as tumour retention to drug uptake in small intestine of SCID mouse xenografted with human HT-29 cells measured after 4 hrs using 177Lu labelled compound; type: ADME, tissue-based, Tumor/Small intestine; summary of the method: as §1
[12] = Ratio of drug uptake in SCID mouse xenograted with human HT-29 cells assessed as tumour retention to drug uptake in pancreas of SCID mouse xenografted with human HT-29 cells measured after 24 hrs using 177Lu labelled compound; type: ADME, tissue-based, Tumor/Pancreas; summary of the method: as §1
[13] = Ratio of drug uptake in SCID mouse xenograted with human HT-29 cells assessed as tumour retention to drug uptake in liver of SCID mouse xenografted with human HT-29 cells measured after 72 hrs using 177Lu labelled compound; type: ADME, tissue-based, Tumor/Liver; summary of the method: as §1
[14] = Drug localization in endolysosomal vesicles of human HT-29 cells measured at 2 hrs using Eu labelled compound by lysotracker green staining based confocal microscopic analysis; type: ADME, subcellular; details: ht-29, 2 h
Summary of the method: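 HT-29 cells (1.25 × 10^5/well) incubated 2 h at 37 °C with natEu conjugate (5 μM), with or without N1 (20 μM). Lysotracker Green (100 nM) added for 1 h; cells washed, formaldehyde-fixed and imaged confocally at 405/488 nm excitation. Mean pixel intensity normalized to cell count.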

[15] = target: Neurotensin receptor type 1 (Homo sapiens, UniProt P30989); assay: Substrate activity at neurotensin receptor in human HT-29 cells assessed as reduction in drug uptake in presence of NTRS1 peptide N1 using Eu labelled compound measured at 2 hrs by lysotracker green staining based confocal microscopic analysis; type: cell-based; parameters: scale not given: the % may be the effect or the level left
Neurotensin receptor type 1, sequence (P30989 whole entry): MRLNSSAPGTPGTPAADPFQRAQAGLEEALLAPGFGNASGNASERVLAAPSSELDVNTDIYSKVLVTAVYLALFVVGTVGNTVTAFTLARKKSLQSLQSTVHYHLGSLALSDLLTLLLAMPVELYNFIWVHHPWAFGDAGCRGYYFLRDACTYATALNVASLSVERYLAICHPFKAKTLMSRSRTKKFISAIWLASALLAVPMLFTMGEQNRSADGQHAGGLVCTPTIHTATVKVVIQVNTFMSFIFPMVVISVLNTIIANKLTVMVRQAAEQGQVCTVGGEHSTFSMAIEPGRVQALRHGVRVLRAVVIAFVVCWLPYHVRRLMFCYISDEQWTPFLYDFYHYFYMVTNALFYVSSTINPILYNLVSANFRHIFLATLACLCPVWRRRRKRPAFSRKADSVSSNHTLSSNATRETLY
Summary of the method: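 HT-29 cells (1.25 × 10^5/well) were given natEu-labeled conjugate (5 μM) with or without NTSR1 peptide N1 (20 μM) for 2 h at 37 °C. LysoTracker Green (100 nM) was added for 1 h. Cells were PBS washed, formaldehyde fixed and imaged by confocal microscopy (ex 405 and 488 nm). Mean pixel intensity was normalized to cell count.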

[16] = Drug retention in tumor of mouse xenografted with human HT-29 cells assessed as conjugate adduct formation at 29.6 MBq measured after 72 hrs using 177Lu labelled compound by SDS-PAGE analysis; type: ADME, tissue-based, Neoplasm; details: in vivo
Summary of the method: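 HT-29 xenograft mice given 800 μCi (29.6 MBq) 177Lu conjugate i.v. and killed at 72 h. Tumor, liver and kidney homogenized in RIPA with protease inhibitor and supernatants run on SDS-PAGE autoradiography. Other supernatant aliquots filtered through 10 kDa MWCO devices to give the % macromolecule-associated radioactivity; n = 3.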

[17] = Drug uptake in human HT-29 cells measured after 240 mins using 177Lu labelled compound by gamma counter method relative to control; type: ADME, cell-based; details: ht-29, 4 h
Summary of the method: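 HT-29 cells (~1 × 10^6 in 1 mL medium) were incubated with 177Lu-conjugate (100,000 cpm) at 37 °C and sampled at 15–240 min. After medium washes, surface-bound activity was stripped with pH 2.8 glycine-HCl/NaCl buffer, and the internalized fraction was taken from the 1% SDS lysate. Fractions were gamma-counted as % of total added activity; mean ± SD, n = 3.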

[18] = target: Cathepsin B (Homo sapiens, UniProt P07858); assay: Binding affinity to human liver cathepsin B assessed as protein-conjugate adduct formation incubated for 30 mins using 177Lu labelled compound by SDS-PAGE analysis
Summary of the method: (§2)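 Purified human liver CatB or CatL (3 nM) in 50 mM sodium acetate/1 mM EDTA pH 5.0 incubated 30 min with 177Lu conjugate (500,000 cpm) in Tris/MgCl2/DTT buffer pH 5.5, alone or with E-64 (10 μM) or N1 (20 μM). Mixtures heated 85 °C 2 min, run on 16% tris-glycine gel at 110 V for 90 min, and read by phosphor autoradiography.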

[19] = Stability of 177Lu labelled compound in human serum assessed as parent compound remaining at 37 degC after 1 hr RP-HPLC analysis; type: ADME, cell-free; details: read-out: Stability
Summary of the method: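 Radioconjugate (1.5 mCi, 55.5 MBq) was incubated in 300 μL human serum at 37 °C. At 1, 3 and 24 h, acetonitrile was added and samples were spun at 12,000×g for 5 min. Supernatant was dried under nitrogen, reconstituted in water and analyzed by radio-HPLC.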

[20] = target: Procathepsin L (Homo sapiens, UniProt P07711); assay: Binding affinity to human liver cathepsin L assessed as protein-conjugate adduct formation incubated for 30 mins using 177Lu labelled compound by SDS-PAGE analysis; summary of the method: as §2
Procathepsin L, sequence (P07711 114-333 limits assumed): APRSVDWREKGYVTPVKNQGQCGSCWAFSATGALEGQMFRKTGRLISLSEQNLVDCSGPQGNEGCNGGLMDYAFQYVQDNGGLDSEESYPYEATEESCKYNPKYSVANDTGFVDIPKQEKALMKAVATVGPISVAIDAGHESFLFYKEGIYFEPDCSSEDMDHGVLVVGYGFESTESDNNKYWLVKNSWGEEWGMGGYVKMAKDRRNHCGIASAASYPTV

Row | SMILES | Ratio [1] | Ratio [2] | Ratio [3] | Ratio [4] | Kp at 24 h [5] | Ratio [6] | Ratio [7] | Ratio [8] | Ratio [9] | Ratio [10] | Ratio [11] | Ratio [12] | Ratio [13] | Drug uptake [14] | Activity [15] | Drug uptake [16] | Drug uptake [17] | Activity [18] | remaining at 1 h [19] | Activity [20]
1 | Cc1cc(C)c(C(=O)OCC(=O)[C@H](CCCCNC(=O)CNC(=O)[C@@H](CO)NC(=O)[C@@H](CO)NC(=O)[C@@H](CO)NC(=O)Cn2cc(C[C@H](NC(=O)CN3CCN(CC(=O)O)CCN(CC(=O)O)CCN(CC(=O)O)CC3)C(=O)N[C@H](CO)C(=O)N[C@H](CO)C(=O)N[C@H](CO)C(=O)N[C@@H](CCCCN)C(=O)N3CCC[C@H]3C(=O)N(C)[C@@H](CCCNC(=N)N)C(=O)N[C@@H](CCCNC(=N)N)C(=O)N3CCC[C@H]3C(=O)N[C@@H](Cc3c(C)cc(O)cc3C)C(=O)N[C@H](C(=O)N[C@@H](CC(C)C)C(=O)O)C(C)(C)C)nn2)NC(=O)[C@H](Cc2ccccc2)NC(=O)OCc2ccccc2)c(C)c1 | 0.7 | 2.7 | 5 | 1.9 | 69 | 15 | 0.09 | 2.6 | 0.5 | 0.28 | 1.3 | 17 | 0.6 | – | – | – | – | – | – | –
2 | Cc1cc(O)cc(C)c1C[C@H](NC(=O)[C@@H]1CCCN1C(=O)[C@H](CCCNC(=N)N)NC(=O)[C@H](CCCNC(=N)N)N(C)C(=O)[C@@H]1CCCN1C(=O)[C@H](CCCCN)NC(=O)[C@@H](CO)NC(=O)[C@@H](CO)NC(=O)[C@@H](CO)NC(=O)[C@H](Cc1cn(CCNC(=O)[C@H](CCCNC(=N)N)NC(=O)[C@H](CC(C)C)NC(=O)C2OC2C(=O)O)nn1)NC(=O)CN1CCN(CC(=O)O)CCN(CC(=O)O)CCN(CC(=O)O)CC1)C(=O)N[C@H](C(=O)N[C@@H](CC(C)C)C(=O)O)C(C)(C)C (stereo not given in full) | 4 | 5.7 | 6 | 12.3 | 422 | 94 | 0.09 | 10 | 8.5 | 2.4 | 1.85 | 36 | 5.9 | Active | 63.7% | Active | 6% | Active | 93.6% | Active
3 | Cc1cc(O)cc(C)c1C[C@H](NC(=O)[C@@H]1CCCN1C(=O)[C@H](CCCNC(=N)N)NC(=O)[C@H](CCCNC(=N)N)N(C)C(=O)[C@@H]1CCCN1C(=O)[C@H](CCCCN)NC(=O)[C@@H](CO)NC(=O)[C@@H](CO)NC(=O)[C@@H](CO)NC(=O)[C@H](Cc1cn(CCNC(=O)[C@H](CCCNC(=N)N)NC(=O)[C@H](CC(C)C)NC(=O)CCC(=O)O)nn1)NC(=O)CN1CCN(CC(=O)O)CCN(CC(=O)O)CCN(CC(=O)O)CC1)C(=O)N[C@H](C(=O)N[C@@H](CC(C)C)C(=O)O)C(C)(C)C | – | – | – | – | – | – | – | – | – | – | – | – | – | Active | 65% | Not Active | 6% | inactive | 84.7% | inactive
